The text below walks through data of ChEMBL document CHEMBL5055621, “Synthesis and Characterization of the Novel Rodent-Active and CNS-Penetrant P2X7 Receptor Antagonist Lu AF27139” (J Med Chem, 2021).

The nature of series [1]: AUC (0 to 8 hr) in male rat at 150 mg/kg, po after 7 days. Format: ADME, organism-based. More on the design: time 7 day, dose 150 mg/kg, route po. Particulars: in vivo. A digest of the protocol:
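Oral dosing in male Sprague-Dawley rats (150−200 g, 7-day acclimation, standard housing) in a 7-day exploratory toxicology study.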

A short description of series [2]: Cmax in male rat at 150 mg/kg, po after 7 days. The series is classed as ADME, organism-based. More on the design: dose 150 mg/kg, time 7 day, route po. The conditions noted are these: in vivo.
Series [3] can be described thus: Inhibition of BzATP-induced IL-1beta in rat primary microglia cells primed with LPS measured after repeated BzATP treatment by microplate reader. The series is classed as functional, tissue-based. In a few lines: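 Cortical microglia from rat (P3 pups) or mouse were plated 1 day before assay and primed with 3 EU/mL LPS for 3.5 h. Compound was added for 30 min, then BzATP (1 mM) for 30 min at 37 °C. IL-1β was measured by MesoScale assay, normalised to BCA protein, and given as mean ± SD.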

The nature of series [4]: Free plasma concentration in rat at 100 mg/kg, po after 2 hrs by ex vivo equilibrium dialysis. The series is classed as ADME, organism-based. In a few lines: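 Male Sprague–Dawley rats were dosed orally at 1–100 mg/kg, and total plasma concentration was measured at 1 and 2 h. This was multiplied by fraction unbound from ex vivo equilibrium dialysis; mean ± SEM, n = 3 animals.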
(In equilibrium dialysis only unbound substance equilibrates across the membrane.)

The target of another series is Cytochrome P450 2C9 (Homo sapiens, UniProt P11712). The experiment in a line: Inhibition of CYP2C9 (unknown origin) upto 25 uM. The series is classed as ADME.
Sequence of Cytochrome P450 2C9 (P11712 whole entry): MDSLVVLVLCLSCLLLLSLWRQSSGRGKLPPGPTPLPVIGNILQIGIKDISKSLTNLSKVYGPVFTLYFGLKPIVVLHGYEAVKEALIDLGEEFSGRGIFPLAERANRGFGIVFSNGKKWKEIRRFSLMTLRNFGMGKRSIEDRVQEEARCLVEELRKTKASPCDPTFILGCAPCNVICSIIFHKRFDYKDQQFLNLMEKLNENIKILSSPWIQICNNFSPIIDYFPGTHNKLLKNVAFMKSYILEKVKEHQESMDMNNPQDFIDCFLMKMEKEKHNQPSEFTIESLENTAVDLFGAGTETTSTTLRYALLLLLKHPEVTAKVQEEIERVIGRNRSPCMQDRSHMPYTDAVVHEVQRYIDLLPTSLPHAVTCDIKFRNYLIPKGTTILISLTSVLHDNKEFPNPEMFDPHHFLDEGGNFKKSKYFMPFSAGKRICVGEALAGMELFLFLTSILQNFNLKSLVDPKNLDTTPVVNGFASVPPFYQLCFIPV
Series [5] in a line: Inhibition of BzATP-induced current in rat primary microglia cells measured after repeated BzATP treatment at -60 mV at 10 nM by whole cell patch clamp assay relative to control. Format: functional. In a few lines: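 Rat primary microglia were whole-cell patch-clamped at −60 mV (external pH 7.4 with 1.8 mM CaCl2; CsCl/EGTA internal pH 7.2). Currents came from 10 s applications of 300 μM BzATP, applied repeatedly. Compound was applied by gravity via capillary for 60 s, and inhibition was taken relative to the control response.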

A short description of a further series: in vitro. Particulars: human, liver microsomes; call rule not given here.
A short description of series [6]: Reduction in LPS/BzATP-induced IL-1beta release in icv dosed C57BL/6NCrl mouse frontal cortex assessed as minimal effective dose pretreated 1 hr before BzATP stimulus. The series is classed as functional. Particulars: read-out: MED. In a few lines:
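Rats and mice with frontal cortex microdialysis probes and a lateral ventricle cannula received icv LPS (rat 3 μg/5 μL; mouse 0.1 μg/3 μL), and 1 h later oral compound in 20% HP-β-cyclodextrin. BzATP icv (rat 50 μg; mouse 5 μg) followed 1 h later.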

In series [7] the target is T1, Potassium voltage-gated channel subfamily KQT member 1 (Homo sapiens, UniProt P51787).
T1 sequence (P51787 whole entry): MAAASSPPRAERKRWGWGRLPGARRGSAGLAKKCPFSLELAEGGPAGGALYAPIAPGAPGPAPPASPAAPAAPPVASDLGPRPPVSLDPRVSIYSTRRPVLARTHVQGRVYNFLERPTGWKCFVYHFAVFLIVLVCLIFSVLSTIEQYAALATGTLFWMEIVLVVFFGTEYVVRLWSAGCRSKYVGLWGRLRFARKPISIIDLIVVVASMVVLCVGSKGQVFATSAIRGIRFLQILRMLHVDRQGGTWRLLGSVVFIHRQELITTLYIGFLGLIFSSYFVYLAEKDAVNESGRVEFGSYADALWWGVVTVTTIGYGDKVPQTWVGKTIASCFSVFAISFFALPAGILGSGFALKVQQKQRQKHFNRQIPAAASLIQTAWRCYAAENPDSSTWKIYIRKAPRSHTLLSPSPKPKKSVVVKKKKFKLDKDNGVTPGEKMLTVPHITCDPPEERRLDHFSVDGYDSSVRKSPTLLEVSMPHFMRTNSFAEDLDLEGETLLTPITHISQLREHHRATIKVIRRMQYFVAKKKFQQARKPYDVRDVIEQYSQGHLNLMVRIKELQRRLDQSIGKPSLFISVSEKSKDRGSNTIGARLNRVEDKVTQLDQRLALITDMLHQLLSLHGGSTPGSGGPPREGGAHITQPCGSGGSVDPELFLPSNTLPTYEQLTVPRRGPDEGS
The experiment in a line: Inhibition of human KCNQ1 at 10 uM. In a few lines: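 Human Nav1.5, Cav1.2 and KCNQ1/minK channels were tested at 10 μM.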

Series [8] is described as follows: Tmax in female mouse at 100 mg/kg, po after 14 days. Particulars: in vivo.
Series [9] is described as follows: Metabolic stability in human hepatocytes assessed as intrinsic clearance at 1 uM measured after 2 hrs. Particulars: read-out: CLH (converted). The series is classed as ADME, cell-based, Hepatocyte.
Series [10] is described as follows: Tmax in male rat at 150 mg/kg, po after 7 days. Particulars: in vivo, time 7 day. The series is classed as ADME, organism-based.
For a further series, the target named is T2, Cytochrome P450 2B6 (Homo sapiens, UniProt P20813).
T2 sequence (P20813 whole entry): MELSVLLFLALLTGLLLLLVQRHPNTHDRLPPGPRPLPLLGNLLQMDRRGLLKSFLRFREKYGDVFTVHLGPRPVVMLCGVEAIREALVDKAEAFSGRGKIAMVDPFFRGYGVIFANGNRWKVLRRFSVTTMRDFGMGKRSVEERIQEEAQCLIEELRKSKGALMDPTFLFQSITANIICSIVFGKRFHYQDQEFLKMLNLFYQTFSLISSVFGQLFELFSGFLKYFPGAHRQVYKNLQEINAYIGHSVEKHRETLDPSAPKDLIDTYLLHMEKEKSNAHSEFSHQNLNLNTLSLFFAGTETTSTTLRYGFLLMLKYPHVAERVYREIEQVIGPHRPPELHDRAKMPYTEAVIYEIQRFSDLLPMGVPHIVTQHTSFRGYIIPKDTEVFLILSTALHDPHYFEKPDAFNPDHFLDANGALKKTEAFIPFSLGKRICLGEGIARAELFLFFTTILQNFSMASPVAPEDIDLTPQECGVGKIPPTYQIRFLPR
In words: Inhibition of CYP2B6 (unknown origin) upto 25 uM. The series is classed as ADME.

The target in the next series is Cytochrome P450 3A4 (Homo sapiens, UniProt P08684). In words: Inhibition of CYP3A4 (unknown origin) upto 25 uM. Format: ADME.
Sequence of Cytochrome P450 3A4 (P08684 whole entry): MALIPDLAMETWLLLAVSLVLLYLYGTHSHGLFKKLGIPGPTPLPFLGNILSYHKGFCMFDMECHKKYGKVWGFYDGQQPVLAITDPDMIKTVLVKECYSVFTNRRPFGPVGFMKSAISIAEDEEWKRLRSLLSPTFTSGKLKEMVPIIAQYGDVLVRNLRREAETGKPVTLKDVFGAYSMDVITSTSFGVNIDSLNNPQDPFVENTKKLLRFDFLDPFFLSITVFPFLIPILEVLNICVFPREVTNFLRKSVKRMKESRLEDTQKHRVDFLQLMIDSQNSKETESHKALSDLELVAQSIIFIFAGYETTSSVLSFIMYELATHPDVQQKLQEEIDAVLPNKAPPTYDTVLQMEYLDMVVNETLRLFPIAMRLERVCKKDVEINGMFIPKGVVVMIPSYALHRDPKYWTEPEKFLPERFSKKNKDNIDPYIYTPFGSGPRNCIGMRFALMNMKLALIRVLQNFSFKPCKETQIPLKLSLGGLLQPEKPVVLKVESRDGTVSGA
The target in a further series is T3, Cytochrome P450 2C8 (Homo sapiens, UniProt P10632).
T3 sequence (P10632 whole entry): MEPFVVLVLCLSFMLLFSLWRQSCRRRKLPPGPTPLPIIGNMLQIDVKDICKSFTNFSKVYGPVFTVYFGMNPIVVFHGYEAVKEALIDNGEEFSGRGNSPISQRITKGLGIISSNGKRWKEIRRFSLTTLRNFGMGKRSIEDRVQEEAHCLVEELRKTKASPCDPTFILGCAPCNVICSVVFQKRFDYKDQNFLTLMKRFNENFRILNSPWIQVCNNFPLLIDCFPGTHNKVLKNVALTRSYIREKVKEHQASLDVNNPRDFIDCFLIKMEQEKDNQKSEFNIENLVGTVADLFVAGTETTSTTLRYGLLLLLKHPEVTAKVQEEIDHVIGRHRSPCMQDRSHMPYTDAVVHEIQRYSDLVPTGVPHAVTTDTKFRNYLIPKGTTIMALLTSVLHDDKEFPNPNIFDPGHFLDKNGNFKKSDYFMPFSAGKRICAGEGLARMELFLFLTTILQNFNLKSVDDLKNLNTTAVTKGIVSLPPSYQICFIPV
In words: Time dependent inhibition of CYP2C8 (unknown origin) upto 25 uM. The series is classed as ADME.

pIC50: −log10 of the molar value.

One may read the AUC as the area under the concentration-time curve, a measure of exposure. Higher therefore signals more exposure. A word on the Cmax: it is the maximum level reached in the sampled fluid or tissue. The term pIC50 denotes the negative decadic logarithm of the IC50, by convention in mol/L. As usually defined, the inhibition is the drop in the measured response relative to a control, in per cent. One may read the Tmax as the time from dosing to the highest level. `O=C(NC[C@H](c1ccc(Cl)cc1)N1CCOCC1)c1sc(-c2ncccn2)nc1C(F)(F)F` showed an AUC at 168 h in series [1] of 210 µM·h. In [2], this compound came in with a Cmax of 39.6 µM. This compound also showed a pIC50 in series [3] of 7.42. Also, in [4], the “Cp(f)” value stood at 0.497 µM. Moreover, the “inhibition (INH)” value (against Cytochrome P450 2C9; in [7]; against Cytochrome P450 2B6; against Cytochrome P450 3A4) was “Not Active” throughout. In [5], the inhibition at 0.01 µM was 31%. Besides, the CLint scaled at 1 h, 1 µM in “in vitro” is 43.3 mL/min/kg. In addition, in series [6], the minimal effective dose stood at 10 mg/kg. The figures for the time to peak (Tmax) in [8] and in [10] were 1 h and 4 h, respectively. In [9], the CLint scaled at 1 µM was 14.2 mL/min/kg. The TDI result on Cytochrome P450 2C8 is recorded as “Not Active”.
